Measurements taken from ChEMBL document CHEMBL1122635, “Synthesis and physicochemical and neurotoxicity studies of 1-(4-substituted-2,5-dihydroxyphenyl)-2-aminoethane analogues of 6-hydroxydopamine” (1984).

What was measured:
Rattus norvegicus [1] = assay: Ability to inhibit norepinephrine uptake in rat atria was determined at 486 umol/kg; format: functional
Procedure, shortened: (§1)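 Male Sprague-Dawley rats (120 ± 10 g) got the dose in 0.9% saline with 0.1% ascorbic acid, 0.2 mL i.v. via the left femoral vein under light halothane. Controls got vehicle. At 24 h, atria were cut into four 10-15 mg pieces and incubated 30 min at 37 °C under 95% O2/5% CO2 in Krebs-Ringer bicarbonate (pH 7.35) with 10^-7 M [3H]NE. A 10 min washout followed, then HClO4 extracts were counted. Inhibition = control minus treated, 12 determinations from 3 rats, mean ± SD.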

Rattus norvegicus [2] = assay: Ability to inhibit norepinephrine uptake in rat atria was determined at 730uM/kg; b denotes 'Rats expired with in 30 min after injection'; format: functional, organism-based; procedure, shortened: as §1
Rattus norvegicus [3] = assay: Ability to inhibit norepinephrine uptake in rat atria was determined at 365 umol/kg; format: functional; procedure, shortened: as §1
Rattus norvegicus [4] = assay: Ability to inhibit norepinephrine uptake in rat atria was determined at 486uM/kg; b denotes 'Rats expired with in 30 min after injection'; format: functional, organism-based; procedure, shortened: as §1
Rattus norvegicus [5] = assay: Ability to inhibit norepinephrine uptake in rat atria was determined at 122 umol/kg; format: functional; procedure, shortened: as §1
Rattus norvegicus [6] = assay: Ability to inhibit norepinephrine uptake in rat atria was determined at 243 umol/kg; format: functional; procedure, shortened: as §1
Rattus norvegicus [7] = assay: Ability to inhibit norepinephrine uptake in rat atria was determined at 24 uM/kg; format: functional; procedure, shortened: as §1
Rattus norvegicus [8] = assay: Ability to inhibit norepinephrine uptake in rat atria was determined at 97 umol/kg; format: functional; procedure, shortened: as §1
Rattus norvegicus [9] = assay: Ability to inhibit norepinephrine uptake in rat atria was determined at 49 uM/kg; format: functional; procedure, shortened: as §1
Rattus norvegicus [10] = assay: Ability to inhibit norepinephrine uptake in rat atria was determined at 73 uM/kg; format: functional; procedure, shortened: as §1
Rattus norvegicus [11] = assay: Ability to inhibit norepinephrine uptake in rat atria was determined at 365uM/kg; b denotes 'Rats expired with in 30 min after injection'; format: functional, organism-based; procedure, shortened: as §1
Rattus norvegicus [12] = assay: Ability to inhibit norepinephrine uptake in rat atria was determined at 243uM/kg; b denotes 'Rats expired with in 30 min after injection'; format: functional, organism-based; procedure, shortened: as §1
Rattus norvegicus [13] = assay: Ability to inhibit norepinephrine uptake in rat atria was determined at122uM/kg; b denotes 'Rats expired with in 30 min after injection'; format: functional, organism-based; procedure, shortened: as §1

Row | Compound | inhibition in vivo at 486 µmol/kg (Rattus norvegicus [1]) [%] | inhibition (Rattus norvegicus [2]) | inhibition (Rattus norvegicus [4]) | inhibition in vivo at 122 µmol/kg (Rattus norvegicus [5]) [%] | inhibition in vivo at 243 µmol/kg (Rattus norvegicus [6]) [%] | Inhibition (Rattus norvegicus [10]) [%] | also measured
1 | N#Cc1cc(O)c(CCN)cc1O | 0 | – | – | – | – | – | –
2 | COc1cc(O)c(CCN)cc1O | – | Rats expired within 30min after injection | Rats expired within 30min after injection | – | – | – | inhibition in vivo at 365 µmol/kg (Rattus norvegicus [3]): 26%
3 | NCCc1cc(O)c(Br)cc1O | – | – | – | 0 | 10 | – | –
4 | NCCc1cc(O)c(Cl)cc1O | 0 | – | – | – | – | – | –
5 | NCCc1cc(O)c(O)cc1O [OXIDOPAMINE] | 87 | – | – | 79 | 85 | 74 | Inhibition (Rattus norvegicus [7]): 45%; inhibition in vivo at 97 µmol/kg (Rattus norvegicus [8]): 79%; Inhibition (Rattus norvegicus [9]): 68%
6 | NCCc1cc(O)ccc1O | 0 | – | – | – | – | – | –
7 | NCCc1cc(O)c([N+](=O)[O-])cc1O | 0 | – | – | – | – | – | –
8 | NCCc1cc(O)c(N)cc1O | – | Rats expired within 30min after injection | Rats expired within 30min after injection | – | – | 80 | inhibition (Rattus norvegicus [11]): Rats expired within 30min after injection; Inhibition (Rattus norvegicus [7]): 20%; inhibition (Rattus norvegicus [12]): Rats expired within 30min after injection; inhibition in vivo at 97 µmol/kg (Rattus norvegicus [8]): 91%; Inhibition (Rattus norvegicus [9]): 60%; inhibition (Rattus norvegicus [13]): Rats expired within 30min after injection
9 | Cc1cc(O)c(CCN)cc1O | – | Rats expired within 30min after injection | Rats expired within 30min after injection | 19 | 27 | 16 | inhibition in vivo at 365 µmol/kg (Rattus norvegicus [3]): 24%
10 | NCCc1cc(O)c(C(=O)O)cc1O | 0 | – | – | – | – | – | –
